Measured values from paper PMC8314033 (BioImpacts : BI, 2020).

Columns and labels:
[1] = test system: MCF7 (breast cancer cell lines); assay: In vitro cell antiproliferative test; type: cell-based, human; conditions: MCF7, 200 µg/mL, 48 hours
Outline: (§1)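 Cells grown in DMEM with 10% heat-inactivated FBS and penicillin-streptomycin, detached with trypsin-EDTA, and counted by trypan blue. Plated at 10 × 10³ cells/well and allowed to attach for 24 h at 37°C, 5% CO2. Exposed 48 h to isolated compounds at 1.8–200 µg/mL final, in triplicate. MTT added at 1 mg/mL final for 4 h, formazan dissolved in DMSO, and A570 read. Survival calculated as a percentage of untreated wells.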

[2] = test system: 3T3 (non-cancer immortal cell lines); assay: In vitro cell antiproliferative test; type: cell-based; conditions: 3T3, 200 µg/mL, 48 hours
Outline: as §1

[3] = Hydroxyl radical scavenging activity; conditions: 5 minutes, 560 nm; standard ascorbic acid

SMILES: Oc1cc(O)cc(-c2cc3ccc(O)cc3o2)c1 [Moracin M]
- % of cell survival [1]: 16.09%
- % of cell survival [2]: 21.6%

SMILES: O=C1O[C@H]([C@@H](O)CO)C(O)=C1O [ascorbic acid]
- Hydroxyl radical scavenging EC50 [3]: 6.58 µg/mL

SMILES: CC(C)=CCc1c(O)cc(O)cc1-c1cc2ccc(O)c(CC=C(C)C)c2o1 [Cathafuran B, cathafuran B]
- % of cell survival [1]: 8.89%
- % of cell survival [2]: 20.58%

SMILES: C[C@H]1[C@H](C)CC[C@]2(C(=O)O)CC[C@]3(C)C(=CC[C@@H]4[C@@]5(C)CC[C@H](O)C(C)(C)[C@@H]5CC[C@]43C)[C@H]12 [Ursolic acid, ursolic acid]
- % of cell survival [1]: 8.46%
- % of cell survival [2]: 17.58%
